{
  "source": "ChEMBL document CHEMBL1146506",
  "about": "“Sesquiterpene coumarins from Ferula fukanensis and nitric oxide production inhibitory effects” (J Nat Prod, 2004)",
  "key": {"RAW264.7 [1]": {"tested_on": "RAW264.7", "test": "Inhibition of LPS and INF-gamma-induced NO production in mouse RAW264.7 cells", "format": "functional, cell-based", "in_short": "(§1)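 Cells seeded at 1.2 × 10^6 cells/mL, preincubated 2 h at 37 °C. Test compound added together with E. coli LPS (100 ng/mL) and recombinant mouse IFN-γ (0.33 ng/mL), then incubated at 37 °C, usually 16 h. Nitrite in chilled culture supernatant measured with Griess reagent (1% sulfanilamide in 5% H3PO4, 0.1% naphthylethylenediamine) against NaNO2 standards, read at 550 nm minus 630 nm background.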"}, "RAW264.7 [2]": {"tested_on": "RAW264.7", "test": "Inhibition of LPS and INF-gamma-induced iNOS mRNA expression in mouse RAW264.7 cells by RT-PCR analysis", "format": "functional, cell-based", "in_short": "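Cells at 1.2 × 10^6 cells/mL, preincubated 2 h at 37 °C, then test compound added with LPS (100 ng/mL) and IFN-γ (0.33 ng/mL) for about 8 h. Total RNA (250 ng) reverse-transcribed with oligo(dT) primer. iNOS and GAPDH amplified with specific primers for 25 cycles (94 °C 1 min, 60 °C 1 min, 72 °C 1.5 min).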"}, "RAW264.7 [3]": {"tested_on": "RAW264.7", "test": "Inhibition of LPS and INF-gamma-induced NO production in mouse RAW264.7 cells at 10 ug/mL", "format": "functional, cell-based", "in_short": "as §1"}, "RAW264.7 [4]": {"tested_on": "RAW264.7", "test": "Cytotoxicity against mouse RAW264.7 cells at 10 ug/mL", "format": "cell-based", "in_short": "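MTT assay. Compound given at 0.3–10 µg/mL during LPS/IFN-γ treatment for 24 h.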"}},
  "note": "Active and inactive are the calls of the source. The calls are words filed in the database; no cut-off is given here.",
  "data": [
    {"smiles": "CC(C)=CC(=O)/C=C(/C)CCC[C@@]1(C)Oc2c(c(=O)oc3cc(O)ccc23)[C@H]1C", "note": "(relative stereo) [FUKANEFUROMARIN D]", "values": [
      {"measurement": "IC50", "setting": "RAW264.7 [1]", "value": 8.9, "unit": "µM"},
      {"measurement": "Activity", "setting": "RAW264.7 [2]", "value": "Dose-dependent effect"}
    ]},
    {"smiles": "CC(C)=CCC/C(C)=C/CC[C@@]1(C)Oc2c(c(=O)oc3cc(O)ccc23)[C@@H]1C", "values": [
      {"measurement": "Activity", "setting": "RAW264.7 [3]", "value": "inactive"},
      {"measurement": "Activity", "setting": "RAW264.7 [4]", "value": "Non-toxic"}
    ]},
    {"smiles": "CC(C)=CCC/C(C)=C/CC[C@@]1(C)Oc2c(c(=O)oc3cc(O)ccc23)[C@H]1C", "values": [
      {"measurement": "Activity", "setting": "RAW264.7 [3]", "value": "inactive"},
      {"measurement": "Activity", "setting": "RAW264.7 [4]", "value": "Non-toxic"}
    ]},
    {"smiles": "CC(C)=CC(=O)C/C(C)=C/CC[C@@]1(C)Oc2c(c(=O)oc3cc(O)ccc23)[C@@H]1C", "values": [
      {"measurement": "IC50", "setting": "RAW264.7 [1]", "value": 24.6, "unit": "µM"}
    ]},
    {"smiles": "CC(C)=CC(=O)C/C(C)=C/CC[C@@]1(C)Oc2c(c(=O)oc3cc(O)ccc23)[C@H]1C", "note": "(relative stereo)", "values": [
      {"measurement": "IC50", "setting": "RAW264.7 [1]", "value": 31.2, "unit": "µM"}
    ]},
    {"smiles": "CC(C)=CC(=O)/C=C(/C)CCC[C@@]1(C)Oc2c(c(=O)oc3cc(O)ccc23)[C@@H]1C", "note": "(relative stereo) [FUKANEFUROMARIN C]", "values": [
      {"measurement": "IC50", "setting": "RAW264.7 [1]", "value": 11.1, "unit": "µM"},
      {"measurement": "Activity", "setting": "RAW264.7 [2]", "value": "Dose-dependent effect"}
    ]},
    {"smiles": "CC(C)=CC(=O)/C=C(\\C)CCC[C@@]1(C)Oc2c(c(=O)oc3cc(O)ccc23)[C@@H]1C", "note": "(relative stereo) [FUKANEFUROMARIN A]", "values": [
      {"measurement": "IC50", "setting": "RAW264.7 [1]", "value": 13, "unit": "µM"}
    ]},
    {"smiles": "CC(C)=CC(=O)/C=C(\\C)CCC[C@@]1(C)Oc2c(c(=O)oc3cc(O)ccc23)[C@H]1C", "note": "(relative stereo) [FUKANEFUROMARIN B]", "values": [
      {"measurement": "IC50", "setting": "RAW264.7 [1]", "value": 16.2, "unit": "µM"}
    ]}
  ]
}
